# Screening results deposited in PubChem BioAssay by several laboratories.
# RanGTP-Imp inh = inhibitors of RanGTP-importin-beta interaction, primary screen, biochemical, FRET, CFP-Ran, YFP-importin-beta, homogeneous. Ran GTPase (GTP-bound) - importin-beta complex. cell-free CFP-Ran/YFP-importin-beta FRET ratio. inhibition, % (no concentration beside the values). 300,000 compounds, 1.1% hits. AID 2216, 2009;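 active = more than half of the replicate wells show a fall in the fluorescence ratio signal beyond about 16%, limit read from the data, passing the limit was not always enough; inconclusive = exactly half of the replicate wells pass the set limit; inactive = fewer than half of replicates pass the limit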;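 note: 0% = DMSO wells and 100% = Ran loaded with GDP instead of GTP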
# Runt-SMMHC FRET = inhibitors of RUNX1 Runt–CBFb-SMMHC binding, primary screen, biochemical, FRET, Cerulean-Runt, Venus-CBFb-SMMHC, uHTS. AID 1434, 2008. 220,000 compounds, 0.74% hits. Cerulean-Runt/Venus-CBFb-SMMHC FRET ratio 530/480, 1 h. Runt-related transcription factor 1 (Homo sapiens) + Core-binding factor subunit beta …. inhibition, % at 20 µM;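 active = mean inhibition across duplicate retests at 20 µM reaching about 50%, limit read from the data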;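 note: 0% = DMSO wells and 100% = wells with excess untagged CBFb-SMMHC; inhibitors lower the FRET ratio by blocking Runt binding to CBFb-SMMHC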
# Target sequence (Q01196 whole entry, looked up): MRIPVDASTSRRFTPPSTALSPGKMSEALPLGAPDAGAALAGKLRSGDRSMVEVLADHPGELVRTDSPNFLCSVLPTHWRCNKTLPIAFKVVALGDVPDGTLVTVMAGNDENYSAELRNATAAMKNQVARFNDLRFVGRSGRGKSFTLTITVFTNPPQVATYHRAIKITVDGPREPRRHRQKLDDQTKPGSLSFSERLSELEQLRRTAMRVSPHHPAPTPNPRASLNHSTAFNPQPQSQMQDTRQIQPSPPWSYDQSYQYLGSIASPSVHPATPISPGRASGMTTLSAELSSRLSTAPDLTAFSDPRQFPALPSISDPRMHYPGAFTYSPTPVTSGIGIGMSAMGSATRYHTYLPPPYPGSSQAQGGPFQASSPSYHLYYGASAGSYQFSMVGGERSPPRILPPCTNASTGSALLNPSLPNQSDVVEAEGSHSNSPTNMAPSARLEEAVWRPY
# Target sequence (Q13951 whole entry, looked up): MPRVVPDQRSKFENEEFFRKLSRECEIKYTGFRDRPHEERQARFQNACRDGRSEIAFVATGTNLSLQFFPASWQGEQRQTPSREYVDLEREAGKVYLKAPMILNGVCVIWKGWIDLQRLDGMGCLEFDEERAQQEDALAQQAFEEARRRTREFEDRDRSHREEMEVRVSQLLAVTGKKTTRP
# Runt-CBFb FRET = inhibitors of RUNX1 Runt–CBFb binding, primary screen, biochemical, FRET, Cerulean-Runt, Venus-CBFb, uHTS | 220,000 compounds, 0.46% hits | Cerulean-Runt/Venus-CBFb FRET ratio 530/480, 1 h | AID 1496, 2009 | inhibition, % at 20 µM | Runt-related transcription factor 1 (Homo sapiens) + Core-binding factor subunit beta …;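 active = inhibition over about 50% at 20 µM in the single-dose screen, limit read from the data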;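 note: 0% = DMSO wells and 100% = excess unlabeled CBFb competitor control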
#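 Doses: 20 µM compound in 1% DMSO | Material: Cerulean-labeled Runt domain protein | Amount: Each fluorescent fusion protein 100 nM | Schedule: Two 1 h room-temperature incubations shielded from light | Measured by: FRET fluorescence | Evaluation: Loss of energy transfer signal | Controls: Unlabeled CBFb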
# CaV13 FRET inh = Disruptors of the CACNA1D IQ motif to Ca2+-dependent inactivation inhibitor domain association, primary screening, Förster resonance energy transfer in intact living … | HEK cells, CFP/YFP FRET ICDI-IQ, plate reader, 10 min; percent FRET-ratio fall versus neutral wells | inhibition, % at 12.3 µM | 340,000 compounds, 0.098% hits;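 active = mean replicate inhibition of at least 30% and at least 1% of replicates passing that level; inconclusive = only one of the two criteria is met; inactive = neither criterion is met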;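 note: 0% = median of the neutral control wells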
# Numbers without * were called inactive; ? = inconclusive; / = not tested or not shown. Compounds with a hit are over-represented: about 1.2% of the library has one in this group of screens.
SMILES,RanGTP-Imp inh,Runt-SMMHC FRET,Runt-CBFb FRET,CaV13 FRET inh
Cc1[nH]c2ccccc2c1/C=C/c1nc2ccccc2c(=O)[nH]1,33.5*,38.8,17.6,-1.8
COc1ccccc1N1CCN(C(=O)c2cc3c(=O)n4cccc(C)c4nc3s2)CC1,31.0*,/,/,-3.5
COC(=O)Cc1c(C)c2ccc(OCC(C)=O)c(C)c2oc1=O,0.1,-4.7,1.3,-2.1
COc1cccc2c(=O)c3c([nH]c12)OC(C)(C)C3,0.6,/,/,-5.0
CC(=O)Oc1ccc(C(=O)Nc2cc(C)on2)cc1,-1.1,/,/,55.9*
CCCC(=O)Nc1nn(CCC)c2nc3ccccc3cc12,7.6,3.8,7.7,-6.0
Cc1cccn2c(=O)c(/C=C3\SC(=S)NC3=O)c(NCCCN3CCOCC3)nc12,35.4*,-67.4,26.4,-2.3
O=C(O)c1cccc(N/N=C/c2cccnc2)c1,34.3*,2.1,-1.7,9.1
O=C(O)C1Sc2[nH]c(=O)sc2C2c3cc(Br)ccc3OC(=O)C12 (centres undefined),?,-11.0,33.3,-1.9
CCOc1ccc(N2C(=O)C(C)CNC2=S)cc1 (centres undefined),/,/,/,-5.9
Cc1ccccc1NC(=O)CN1C(=O)CSc2ccc(S(=O)(=O)N3CCCCC3)cc21,1.7,/,/,-15.7
Cc1ccccc1-n1c(=O)cc(N2CCc3ccccc3C2)[nH]c1=O,52.9*,75.6*,37.1,-6.6
O=C(c1cc(COc2ccc(F)cc2F)on1)N1CCCC(c2ccccc2)C1 (centres undefined),4.8,-4.8,-1.7,-6.9
CCc1nc(N2CCOCC2)c(C#N)c2c1CCCC2,0.3,-1.5,-1.8,/
CCC(C)Sc1ccc(-c2nc3cc(C)ccn3c2NC2CCCCC2)cc1 (centres undefined),/,/,/,-8.1
CCN1CCc2c(C#N)c(N3CCOCC3)nc(NCCO)c2C1,54.3*,62.5*,33.1,-2.9
CN1/C(=C/C=C(/C#N)C(N)=O)C(C)(C)c2ccccc21,115.2*,-14.1,60.7*,/
O=c1oc2ccccc2cc1-c1csc(Cc2nc(-c3ccc(Cl)cc3)cs2)n1,5.0,-15.6,-1.7,-2.3
COc1ccc2nc(Nc3sc4c(c3C(N)=O)CCCC4)sc2c1,/,67.3*,45.2,-2.0
Cc1ccccc1-n1c(=O)cc(N2CCN(Cc3ccccc3)CC2)[nH]c1=O,9.3,-7.6,1.2,-5.4
COc1ccc(C(=O)NN=C2CCCC2)cc1,28.5*,/,/,-2.5
COc1cc(C2C(C#N)=C(N)Oc3cc(N(C)C)ccc32)cc2c1OCO2 (centres undefined),26.9*,13.2,-8.8,/
Cc1ccc(/C(N)=N/OC(=O)N2CCOCC2)cc1,2.8,-119.5,74.3*,-6.6
COc1ccc(CC(=O)Nc2sc3c(c2C(N)=O)CCCC3)cc1,3.5,/,/,-3.4
Cc1ccc2c(COC(=O)CC3Sc4ccccc4NC3=O)cc(=O)oc2c1C (centres undefined),-1.8,1.9,-5.3,3.5
SMILES,RanGTP-Imp inh,Runt-SMMHC FRET,Runt-CBFb FRET,CaV13 FRET inh
O=C(Nc1ccc2nc(-c3ccccn3)c(-c3ccccn3)nc2c1)N1CCOCC1,19.8*,33.6,24.7,-6.0
CCOC(=O)C(=O)Cc1nc2ccccc2s1,51.8*,-0.7,0.8,-4.5
CCCCSc1nc2sc3c(c2c(=O)n1-c1ccccc1)CCN(C)C3,-10.4,/,/,-23.0
CCN(CC)c1ccc(C2C(C(=O)Nc3ccccn3)=C(C)NC3=C2C(=O)CC(C)(C)C3)cc1 (centres undefined),1.9,34.9,4.0,-4.7
O=C(CP(=O)(c1ccccc1)c1ccccc1)N/N=C/c1cc(Br)cc(Br)c1O,21.0*,59.6,30.6,-4.7
C/C(N)=C(/C#N)C(=O)COC(=O)CNC(=O)c1ccc(Cl)cc1Cl,37.4*,-23.4,0.1,1.9
O=C(Cc1ccccc1)N/N=C/c1cc(Br)cc(Cl)c1O,18.1*,91.8*,28.3,-5.1
N#Cc1cc(O)c(-n2nnc3ccccc32)cc1C#N,-2.1,-5.1,0.3,-4.6
